Screens from PubChem BioAssay.
ABHD4 inh: ABHD4 inhibitors, primary screen, biochemical, fluorescence polarization, mouse | purified mABHD4, FP-Rh probe fluorescence polarization | hit rate 0.54% among 370,000 | (Lyso)-N-acylphosphatidylethanolamine lipase (Mus musculus), Q8VD66 | AID 720543, 2013 | inhibition, % at 8.92 µM;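 active = inhibition exceeding the mean over every tested compound plus 3 SD, cut at about 30% in these data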
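Doses – 8.92 µM, single dose · Material – wild-type mouse ABHD4 protein · Replication – single well per compound (singlicate) · Measure – percent inhibition of probe binding, normalized to plate controls · Schedule – 45 min compound pre-incubation plus 60 min probe step, 25 °C · Detection – fluorescence polarization with parallel and perpendicular emission, 525/598 nm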
TCR-CD3 inh: inhibitors of human TCR-CD3 interaction, primary screen, biochemical, fluorescence, TAMRA-labeled TCR probe | inhibition, % at 9.4 µM | hit rate 0.37% among 360,000 | AID 651800, 2012; in the data active = inhibition above about 19%;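 note: recombinant mutant TCR 2C K166C tagged with TAMRA read by polarization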
HTRA1 inhibitor: HTRA1 serine protease inhibitors, primary screen, biochemical, fluorescence polarization, HTS; Q92743; AID 504803, 2011; recombinant HTRA1, FP-rhodamine activity-based probe; hit rate 0.5% among 340,000; inhibition, % at 5.96 µM; in the data active = inhibition above about 36%
SIAE primary: human SIAE inhibitors, primary screen, biochemical, fluorescence polarization, FP-Rh probe, 1536-well HTS; Sialate O-acetylesterase (Homo sapiens), Q9HAT2; SIAE FP-Rh probe binding; inhibition, % at 9.66 µM; hit rate 0.69% among 370,000;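 active = inhibition above a cutoff: mean of compounds within the control limits plus 3 SD of those, cut at about 17% in these data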
PRMT1 FP inh: PRMT1 methyltransferase inhibitors, primary screen, biochemical, fluorescence polarization. hit rate 1.3% among 370,000. recombinant PRMT1, activity-based probe fluorescence polarization. inhibition, % at 2.79 µM. AID 652257, 2013;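 active = inhibition above about 21% made by adding two undisclosed values, limit read from the data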
Target sequence (Q99873 whole entry, looked up): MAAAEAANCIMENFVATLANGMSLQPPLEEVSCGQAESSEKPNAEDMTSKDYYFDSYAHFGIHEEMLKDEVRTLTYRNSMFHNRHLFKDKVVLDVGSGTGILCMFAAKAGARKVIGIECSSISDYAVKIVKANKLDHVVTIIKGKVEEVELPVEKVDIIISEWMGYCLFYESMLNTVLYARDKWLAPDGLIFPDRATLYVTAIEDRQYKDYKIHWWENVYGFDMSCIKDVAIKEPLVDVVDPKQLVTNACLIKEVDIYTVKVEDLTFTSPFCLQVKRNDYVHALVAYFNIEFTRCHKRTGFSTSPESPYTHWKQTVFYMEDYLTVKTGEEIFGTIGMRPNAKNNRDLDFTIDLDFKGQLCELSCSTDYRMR
rCAG RNA binder: binders of r(CAG) RNA repeats, primary screen, biochemical, fluorescence; r(CAG) RNA repeat, TO-PRO-1 dye displacement fluorescence; inhibition, % at 3 µM; hit rate 1.3% among 370,000; AID 651821, 2012;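 active = inhibition above the plate cutoff, the mean of all test compounds on that plate plus 3 SD, cut at about 35% in these data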;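 note: higher means more dye released from RNA so lower well fluorescence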
SIAE confirm: human SIAE inhibitors, retest, confirmation, biochemical, fluorescence polarization, FP-Rh probe, triplicate; shares compounds with SIAE primary; SIAE FP-Rh activity-based probe; inhibition, % at 9.66 µM; hit rate 13% among 2,300; AID 1117263, 2014;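 active = mean inhibition of the replicates above the hit cutoff set in the primary screen, cut at about 17% in these data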;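 note: inhibitors lower polarization as more probe stays unbound to SIAE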
Numbers stand for hits; 0 = inactive; - = no result given. Most compounds without a hit are left out; they make up all but 3.5% or so of the library.

SMILES	ABHD4 inh	TCR-CD3 inh	HTRA1 inhibitor	SIAE primary	PRMT1 FP inh	rCAG RNA binder	SIAE confirm
CN(C)c1ccc(CNc2nc3cc(-c4ccc(F)cc4)sc3c(=O)n2C)cc1	0	0	-	17.4	0	0	0
Cc1ccc(-n2nc(C)c3c2OC(N)=C(C#N)C3c2ccncc2)cc1 (stereo not drawn)	0	0	0	19	0	0	0
C=CCn1c(SCC(=O)N(CC)C2CCS(=O)(=O)C2)nc2sc3c(c2c1=O)CCC3 (stereo not drawn)	0	0	0	18	0	0	0
COc1ccc(C(=O)OCCCN(C)C2CN(Cc3cn(Cc4ccccc4Cl)nn3)S(=O)(=O)C2)cc1OC (stereo not drawn)	0	-	-	0	0	0	-
CCCCN1CCN(C(=O)Cn2c(=O)c3ccccc3n(CC)c2=O)CC1	0	-	-	0	0	0	-
O=C(NCCc1nc2ccccc2n1C/C=C/c1ccccc1)C1CCCCC1	0	-	-	0	0	-	-
CCOc1ccc(CNc2ccc3c(c2)ncn3C(C)(C)C)cc1	0	0	0	21.7	0	0	0
COC(=O)c1cccc(OCC(C)CN2CCC(C(O)(c3ccccc3)c3ccccc3)CC2)c1 (stereo not drawn)	0	-	-	0	0	0	-
Cc1ccccc1Cn1cc(CN2[C@@H](Cc3ccccc3)COc3cc(Br)ccc3S2(=O)=O)nn1	0	-	-	0	0	0	-
COc1ccc(S(=O)(=O)N2CCN(C(=O)CN3C(=O)NC(C)(c4ccc5ccccc5c4)C3=O)CC2)cc1 (stereo not drawn)	0	0	0	17	0	0	0
O=C1CCN(Cc2ccc(O)cc2)CCN1[C@H](CO)Cc1ccccc1	0	0	0	18	0	0	0
O=C(CSc1ccccc1)N1CCC(Oc2cccnc2)CC1	0	-	-	0	0	0	-
CCc1ccccc1N(CC(=O)N1CCCCC1)S(=O)(=O)c1ccccc1	0	0	0	0	0	0	-
COc1ccc(-c2nc(-c3ccccc3)c(-c3cc([N+](=O)[O-])ccc3C)[nH]2)cc1O	0	0	0	0	0	0	-
CCCCC(=O)NC(=S)NNC(=O)c1ccc(OC)cc1	0	0	0	0	0	0	-
COc1cc(CNc2ccc(N3CCOCC3)cc2)ccc1OCC(=O)NC(C)(C)C	0	0	0	19	0	0	0
COCc1nnc(NC(=O)C23CC4CC(CC(C4)C2)C3)s1	0	0	0	18	0	0	0
CS(=O)(=O)N(CC(=O)NCCSC1CCCCC1)c1cccc(F)c1	0	0	0	18	0	0	0
Clc1ccc(N/N=C/c2ccncc2)cc1Cl	0	0	0	24	0	0	19
Cc1nn(-c2ccccc2)c(Cl)c1C1C(C#N)=C(N)Oc2c1c(C)nn2-c1ccccc1 (stereo not drawn)	0	0	0	0	0	0	-
Cc1ccc(N=C(NO)c2nonc2N)cc1	0	0	0	40.6	0	0	0
O=C(N[C@@H](Cc1ccccc1)C(=O)N1CCC2CCN(S(=O)(=O)c3ccccc3)CC21)[C@@H]1CCCN1 (stereo partly drawn)	0	-	-	0	0	0	-
Cc1c(NC(=S)N/N=C\c2ccccc2O)c(=O)n(-c2ccccc2)n1C	0	0	0	0	0	0	-
CCCCNC(=O)O[C@H]1CC[C@@]23CCCN2C(=O)CCC[C@H]3[C@H]1C	0	-	-	0	0	-	-
C[C@H]1/C=C/CC(=O)N[C@@H](c2ccc3ccccc3c2)[C@@H](C)/C=C/CC(=O)N[C@H]1c1ccc2ccccc2c1	0	-	-	0	0	0	-
SMILES	ABHD4 inh	TCR-CD3 inh	HTRA1 inhibitor	SIAE primary	PRMT1 FP inh	rCAG RNA binder	SIAE confirm
COc1ccccc1CNC(=O)C[C@H]1CC[C@H]2[C@@H](COc3ccc(NC(=O)Nc4ccccc4)cc3C(=O)N2C)O1	0	-	-	0	0	0	-
COC(=O)c1c(C(=O)OC)c(-c2ccc(F)cc2)n2c1CSC2	0	0	0	0	0	0	-
CC(C)c1ccc[n+](-c2nc([O-])sc2C=O)c1	0	0	-	0	0	0	-
C[C@H]1COc2cc(N3CCSCC3)ccc2S(=O)(=O)N1C	0	-	-	0	0	0	-
C[C@H](NC(=O)CCCn1nnc2ccccc2c1=O)C(=O)O	0	0	0	17	0	0	0
CC(=O)Oc1c(C)c(OC(C)=O)c2c(c1C(C)=O)OC1CC(=O)C(C(C)=O)=C(O)C21C (stereo not drawn)	0	0	0	0	0	0	-
FC(F)(F)C(F)(F)c1nnc2ccc(-n3ccnc3)nn12	0	0	0	17	0	0	0
CNc1nnc(CSc2nc3ccccc3s2)s1	0	0	0	0	0	0	-
O=C(CN1C(=O)NC2(CCCC2)C1=O)N1CCCSC1=Nc1ccccc1	0	0	0	23.2	0	0	69.1
CCOC(=O)N1CCN(S(=O)(=O)c2ccc(C)c(C(=O)NC3CCCCC3)c2)CC1	0	0	0	19	0	0	0
CCOc1ccc(-n2c(COc3ccccc3)nnc2SCC(=O)Nc2ccc(OCc3ccccc3)cc2)cc1	0	-	-	0	0	0	-
O=C(CNc1ccc2ccccc2c1)N/N=C/c1cc2ccccc2nc1Cl	0	0	0	18	0	0	0
CNc1nnc(CSc2nc(C)cc(C)n2)s1	0	0	0	27.3	0	0	0
NC(=O)c1ncn([C@@H]2O[C@H](C(=O)Nc3ccc(C(=O)N4CCCCC4)cc3)[C@@H](O)[C@H]2O)n1	0	0	-	18	0	0	18
O=C(O)CCc1ccc(-c2cccs2)o1	-	-	0	-	-	-	-
COc1ccc(NC(=O)Nc2ccc3c(c2)N(C)C(=O)CS3)cc1Cl	0	0	0	27	0	0	0
COC1=C(Br)C(=O)c2ncccc2C1=O	0	0	0	22	0	0	0
CCNC(=S)NNC(=O)c1ccc(OC)cc1	0	0	0	17.4	0	0	0
O=C(O)c1cccc(Nc2c3ccccc3nc3ccccc23)c1	0	0	0	0	0	0	-
Cc1c(CCC(=O)NCCCn2ccnc2)c(=O)oc2cc3occ(C(C)(C)C)c3cc12	0	0	0	18	0	0	0
COc1cc(/C=N/NC(=O)c2ccc(N)cc2)ccc1OC(=O)c1cccc(C)c1	0	0	0	22	0	0	0
COc1ccc2nc(SCc3cnc(C)nc3N)[nH]c2c1	0	0	0	19	0	0	0
CCC(C)NC(=O)CSc1nnc(-c2cc(OC)c(OC)c(OC)c2)o1 (stereo not drawn)	0	-	-	0	0	0	-
COc1ccc(/C=C2\CC3(OC(=O)c4ccco4)CCCN2C3)cc1 (stereo not drawn)	0	-	-	0	0	0	-
COc1ccc(OC)c(/C=C2\SC(=S)N(Cc3cccnc3)C2=O)c1	0	0	0	0	0	0	-
CC(=O)NNC(=O)CCn1nnc(-c2ccc(Cl)cc2)n1	0	0	0	20.9	0	0	0
Cc1ccc(CN2CCCCC(NC(=O)c3cccc([N+](=O)[O-])c3)C2=O)cc1 (stereo not drawn)	0	-	-	0	0	0	-
